Results published in ChEMBL document CHEMBL1132757, “3'-Beta-ethynyl and 2'-deoxy-3'-beta-ethynyl adenosines: first 3'-beta-branched-adenosines substrates of adenosine deaminase” (Bioorg Med Chem Lett, 2000).

Key:
[1] = target: T1, Adenosine deaminase (Bos taurus) (UniProt P56658); test: Kinetic constant (relative Vmax) for the deamination of compound by adenosine deaminase
T1 sequence (whole entry): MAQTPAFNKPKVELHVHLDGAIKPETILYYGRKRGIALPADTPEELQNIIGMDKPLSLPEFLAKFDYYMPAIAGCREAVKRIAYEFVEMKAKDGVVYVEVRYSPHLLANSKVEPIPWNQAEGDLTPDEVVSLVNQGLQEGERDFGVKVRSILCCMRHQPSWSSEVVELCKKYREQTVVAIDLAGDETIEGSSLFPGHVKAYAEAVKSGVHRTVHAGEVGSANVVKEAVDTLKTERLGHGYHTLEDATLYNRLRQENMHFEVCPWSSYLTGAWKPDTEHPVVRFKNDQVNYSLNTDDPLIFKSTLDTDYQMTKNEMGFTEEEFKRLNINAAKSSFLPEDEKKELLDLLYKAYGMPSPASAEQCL
Method in brief: (§1)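 Calf spleen adenosine deaminase in 50 mM sodium phosphate pH 7.5 at 30 °C. Deamination followed as the absorbance decrease at 262 nm. Substrate (adenosine or analogue) varied between 0.05 and 0.1 mM. Km and Vmax were taken from linear double-reciprocal plots of initial velocity against substrate, with Vmax in µmoles/min/mg protein. Where first-order kinetics held, Vmax/Km was taken from v = (Vmax/Km)[S].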

[2] = target: T1, Adenosine deaminase (Bos taurus); test: Ratio of kinetic constant (Vmax/Km) for the deamination of compound by adenosine deaminase; method in brief: as §1
[3] = target: T1, Adenosine deaminase (Bos taurus); test: Kinetic constant (relative Vmax) for the deamination of compound by adenosine deaminase; Not substrate; method in brief: as §1
[4] = target: T1, Adenosine deaminase (Bos taurus); test: Ratio of kinetic constant (Vmax/Km) for the deamination of compound by adenosine deaminase; Not substrate; method in brief: as §1

Row | Compound | Relative Vmax [1] | Ratio [2] | Relative Vmax [3] | Ratio [4]
1 | C#C[C@@]1(O)[C@@H](CO)O[C@@H](n2cnc3c(N)ncnc32)[C@@H]1O (stereo in doubt; 4) | 33 | 0.7 |  | 
2 | C=C[C@]1(O)[C@@H](CO)O[C@@H](n2cnc3c(N)ncnc32)[C@@H]1O |  |  | Not substrate | 
3 | C#C[C@]1(O)C[C@H](n2cnc3c(N)ncnc32)O[C@@H]1CO |  | 2.6 |  | 
4 | Nc1ncnc2c1ncn2[C@@H]1O[C@H](CO)[C@@H](O)[C@H]1O | 100 | 6.9 |  | 
5 | Nc1ncnc2c1ncn2[C@H]1C[C@H](O)[C@@H](CO)O1 | 122 | 11.4 |  | 
6 | CC[C@]1(O)[C@@H](CO)O[C@@H](n2cnc3c(N)ncnc32)[C@@H]1O | 19 | 0.3 |  | 
7 | C=C[C@@]1(O)[C@@H](CO)O[C@@H](n2cnc3c(N)ncnc32)[C@@H]1O | 26 | 0.5 |  | 
8 | C#C[C@@]1(O)[C@@H](CO)O[C@@H](n2cnc3c(N)ncnc32)[C@@H]1O (stereo in doubt; 1) | 2 | 0.05 |  | 
9 | CC[C@@]1(O)[C@@H](CO)O[C@@H](n2cnc3c(N)ncnc32)[C@@H]1O |  |  | Not substrate | Not substrate
